biological target: T1, OR2W1 (Homo sapiens) (UniProt Q9Y3N9); settings: stereoisomer not certain
T1 sequence (whole entry): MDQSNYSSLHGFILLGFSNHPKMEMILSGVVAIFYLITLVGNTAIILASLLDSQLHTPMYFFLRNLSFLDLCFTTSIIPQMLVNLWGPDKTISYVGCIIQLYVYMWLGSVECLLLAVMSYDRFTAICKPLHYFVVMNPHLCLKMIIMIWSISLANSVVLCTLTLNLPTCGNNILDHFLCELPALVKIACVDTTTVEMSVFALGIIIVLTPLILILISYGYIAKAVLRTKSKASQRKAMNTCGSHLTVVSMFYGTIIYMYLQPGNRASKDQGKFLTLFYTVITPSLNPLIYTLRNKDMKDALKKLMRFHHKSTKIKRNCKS
Method in brief: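 Transient luciferase assays in mammalian cell lines were common, though methods varied by source. The values come from published papers and their supplementary material, with extra details from the original authors when needed. Responsive refers to a measured signal the original authors judged statistically different from baseline, and non-responsive (inactive) to the remainder.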

Odorant receptor agonist call, inactive:
CC=O
CSC
CCC(C)C(=O)OC (centres undefined)
CCCCC(=O)O
CC(C)=CC1CC(C)CCO1 (centres undefined)
CC(=O)O
CCCCOC(=O)C(C)OC(=O)CCC (centres undefined)
CCC(=O)C(C)S (centres undefined)
CCCCC(C)CCC(=O)O (centres undefined)
O=C(O)CCc1ccccc1
C=CCOC(=O)CCCCCC
COc1nccnc1C(C)C
CCCc1ccc(O)c(OC)c1
OCc1ccccc1
CCC(S)C(C)=O (centres undefined)
CCC=O
O=C(O)C=Cc1ccc(O)cc1
CCCCCCCCCC(=O)[O-].[H+]
Cc1ccc(O)cc1
CCC(C(=O)O)c1ccccc1 (centres undefined)
CCCCCO
CCOC(C)=O

Odorant receptor agonist call, active:
CCCCCCCCS
CCCCCC(=O)CC(C)=O
CSSSC
CCCCCCCCCCO
O=C(c1ccccc1)c1ccccc1
CCCCCCCCCS
C=C(C)C1CCC(C)C(=O)C1 (centres undefined)
CCOc1ccc2ccccc2c1
CCCCCCC(C)=O
CCCCCC(=O)CC
CC(=O)CC(=O)CC(C)C
CCCCCCCCO
